Experimental data as given in ChEMBL document CHEMBL1765022, “Synthesis and biological evaluation of tetracyclic thienopyridones as antibacterial and antitumor agents” (Bioorg Med Chem, 2011).
≈ marks a conversion by molar mass, not a printed value.

Columns and labels:
[1] = tested on: Staphylococcus epidermidis; test: Antimicrobial activity against Staphylococcus epidermidis ATCC 12228 by broth dilution method; type: functional
How it was run: (§1)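 Twofold serial broth dilution in Mueller Hinton Broth. […] Growth (drug-free), DMSO solvent and organism-free sterility tubes were included. Three replicates per organism, at least three independent experiments.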

Staphylococcus aureus [2] = test: Antimicrobial activity against Staphylococcus aureus ATCC 6538 by broth dilution method; type: functional; how it was run: as §1
Staphylococcus aureus [3] = test: Antimicrobial activity against quinilone-pencillin-resistant Staphylococcus aureus isolate SAR 4790 by broth dilution method; type: functional
How it was run: (§2)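 Twofold serial broth dilution in Mueller Hinton Broth. […] Drug-free tubes, DMSO-only tubes and organism-free tubes served as growth, solvent and sterility controls. Three replicates per organism, at least three independent experiments.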

[4] = Antimicrobial activity against Bacillus thuringiensis var.kurstaki BGSC 4D1 by broth dilution method; type: functional, Bacillus thuringiensis serovar kurstaki; how it was run: as §1
Pseudomonas aeruginosa = test: Antimicrobial activity against Pseudomonas aeruginosa ATCC 9027 by broth dilution method; type: functional; how it was run: as §1
Escherichia coli [5] = test: Antimicrobial activity against quinilone-pencillin-resistant Escherichia coli clinical isolate by broth dilution method; type: functional
A549 = test: Antitumor activity against human A549 cells after 72 hrs by MTT assay; type: functional, cell-based; conditions: A549, 72 h
How it was run: (§3)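 Cells were kept at 37 °C in 5% CO₂, in medium with 2 mM glutamine and 10% FBS; HuDe fibroblasts were grown in DMEM. Compounds were freshly dissolved in DMSO (final ≤0.1% v/v; controls received equal solvent) and applied at 0.1–20 µM for 72 h. Viability was read by MTT. IC₅₀ was extrapolated from Hill-fitted dose–response curves, from at least three independent experiments.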

Candida tropicalis = test: Antimicrobial activity against Candida tropicalis ATCC 1369 by broth dilution method; type: functional
How it was run: (§4)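 Fungi were tested by twofold serial broth dilution in Sabouraud Dextrose Broth. Inoculum was 1x10³ CFU/mL, with 48 h at 30 °C before MIC determination. Growth, DMSO solvent and sterility controls were included. Three replicates per organism, at least three independent experiments.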

Acinetobacter baumannii [6] = test: Antimicrobial activity against quinilone-pencillin-resistant Acinetobacter baumannii clinical isolate by broth dilution method; type: functional
Priestia megaterium = test: Antimicrobial activity against Bacillus megaterium ATCC 19213 by broth dilution method; type: functional; how it was run: as §1
MCF7 = test: Antitumor activity against human MCF7 cells after 72 hrs by MTT assay; type: functional, cell-based; conditions: MCF7, 72 h; how it was run: as §3
Escherichia coli [7] = test: Antimicrobial activity against Escherichia coli ATCC 8739 by broth dilution method; type: functional; how it was run: as §1
Acinetobacter baumannii [8] = test: Antimicrobial activity against Acinetobacter baumannii ATCC 19606 by broth dilution method; type: functional; how it was run: as §1
[9] = Inhibition of Escherichia coli topoisomerase 4 assessed as decatenation of kDNA after 30 mins by electrophoresis
How it was run: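 E. coli topoisomerase IV decatenation of kinetoplast DNA was run in 40 mM HEPES-KOH pH 7.6 with 100 mM potassium glutamate, at varying compound amounts. Products were separated by agarose electrophoresis and quantified by gel documentation. IC₅₀ (µg/mL) is the concentration halving decatenation relative to drug-free enzyme control.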

Staphylococcus aureus [10] = test: Antimicrobial activity against quinilone-pencillin-resistant Staphylococcus aureus isolate SAR 72 by broth dilution method; type: functional; how it was run: as §2
[11] = tested on: Staphylococcus epidermidis; test: Antimicrobial activity against quinilone-pencillin-resistant Staphylococcus epidermidis clinical isolate by broth dilution method; type: functional
Bacillus subtilis = test: Antimicrobial activity against Bacillus subtilis ATCC 6633 by broth dilution method; type: functional; how it was run: as §1
Haemophilus influenzae = test: Antimicrobial activity against Haemophilus influenzae ATCC 19418 by broth dilution method; type: functional
How it was run: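 H. influenzae was grown in Haemophilus Test Medium using twofold serial broth dilution. […] Drug-free, DMSO-only and organism-free control tubes were included. Triplicates, with at least three independent experiments.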

NHDF = test: Antitumor activity against human NHDF cells after 72 hrs by MTT assay; type: functional, cell-based; how it was run: as §3
[12] = Inhibition of Escherichia coli DNA gyrase assessed as reduction of DNA supercoiling activity using pBR322 DNA substrate after 30 mins by electrophoresis
Aspergillus niger = test: Antimicrobial activity against Aspergillus niger ATCC 6275 by broth dilution method; type: functional; how it was run: as §4
Saccharomyces cerevisiae = test: Antimicrobial activity against Saccharomyces cerevisiae ATCC 9763 by broth dilution method; type: functional; how it was run: as §4
Bacillus cereus = test: Antimicrobial activity against Bacillus cereus ATCC 11778 by broth dilution method; type: functional; how it was run: as §1

SMILES | MIC [1] [ng/mL] | MIC (Staphylococcus aureus [2]) [ng/mL] | MIC (Staphylococcus aureus [3]) [ng/mL] | MIC [4] [ng/mL] | MIC (Pseudomonas aeruginosa) [ng/mL] | IC50 (A549) [µM] | MIC (Candida tropicalis) [ng/mL] | MIC (Acinetobacter baumannii [6]) [ng/mL] | MIC (Priestia megaterium) [ng/mL] | IC50 (MCF7) [µM] | MIC (Escherichia coli [7]) [ng/mL] | MIC (Acinetobacter baumannii [8]) [ng/mL] | MIC (Staphylococcus aureus [10]) [ng/mL] | MIC [11] [ng/mL] | MIC (Bacillus subtilis) [ng/mL] | MIC (Haemophilus influenzae) [ng/mL] | IC50 (NHDF) [µM] | MIC (Aspergillus niger) [ng/mL] | MIC (Saccharomyces cerevisiae) [ng/mL] | MIC (Bacillus cereus) [ng/mL] | further results
O=C(O)c1cn(C2CC2)c2sc3c4ccccc4[nH]c3c2c1=O | 30 (≈ 0.0925 µM) | 3 (≈ 0.00925 µM) | > 100000 | 7 (≈ 0.0216 µM) | > 100000 | 10 | > 100000 | > 100000 | 0.015 (≈ 4.62e-05 µM) | 5.2 | 25000 (≈ 77.1 µM) | 70 (≈ 0.216 µM) | 700 (≈ 2.16 µM) | 3000 (≈ 9.25 µM) | 0.015 (≈ 4.62e-05 µM) | 30 (≈ 0.0925 µM) | > 10 | > 100000 | > 100000 | 7 (≈ 0.0216 µM) | MIC (Escherichia coli [5]): > 100000 ng/mL; IC50 [9]: > 24000 ng/mL; IC50 [12]: 1000 ng/mL (≈ 3.08 µM)
Cc1ccc2c(c1)[nH]c1c2sc2c1c(=O)c(C(=O)O)cn2C1CC1 | 300 (≈ 0.887 µM) | 70 (≈ 0.207 µM) | > 100000 | 150 (≈ 0.443 µM) | > 100000 | 6.9 | > 100000 | > 100000 | 7 (≈ 0.0207 µM) | 2.8 | > 100000 | 700 (≈ 2.07 µM) | 12000 (≈ 35.5 µM) | 25000 (≈ 73.9 µM) | 0.3 (≈ 0.000887 µM) | 1500 (≈ 4.43 µM) | > 10 | > 100000 | > 100000 | 300 (≈ 0.887 µM) | –
COc1ccc2c(c1)[nH]c1c2sc2c1c(=O)c(C(=O)O)cn2C1CC1 | 150 (≈ 0.423 µM) | 15 (≈ 0.0423 µM) | > 100000 | 7 (≈ 0.0198 µM) | > 100000 | 2.6 | > 100000 | > 100000 | 0.03 (≈ 8.47e-05 µM) | 1.6 | > 100000 | 3000 (≈ 8.47 µM) | 1500 (≈ 4.23 µM) | 6000 (≈ 16.9 µM) | 0.3 (≈ 0.000847 µM) | 150 (≈ 0.423 µM) | > 10 | > 100000 | > 100000 | 30 (≈ 0.0847 µM) | IC50 [9]: > 24000 ng/mL; IC50 [12]: 1100 ng/mL (≈ 3.1 µM)
COc1c(C)cc2c([nH]c3c2sc2c3c(=O)c(C(=O)O)cn2C2CC2)c1C | 3000 (≈ 7.84 µM) | 6000 (≈ 15.7 µM) | > 100000 | 1500 (≈ 3.92 µM) | > 100000 | 4.7 | > 100000 | – | 3000 (≈ 7.84 µM) | 2.5 | > 100000 | > 100000 | 3000 (≈ 7.84 µM) | 3000 (≈ 7.84 µM) | 3000 (≈ 7.84 µM) | 6000 (≈ 15.7 µM) | > 10 | > 100000 | > 100000 | 3000 (≈ 7.84 µM) | –
O=C(O)c1cn(C2CC2)c2sc3c4ccc(F)cc4[nH]c3c2c1=O | 30 (≈ 0.0876 µM) | 3 (≈ 0.00876 µM) | > 100000 | 3 (≈ 0.00876 µM) | > 100000 | 2.7 | > 100000 | > 100000 | 0.015 (≈ 4.38e-05 µM) | 1.9 | 50000 (≈ 146 µM) | 150 (≈ 0.438 µM) | 700 (≈ 2.04 µM) | 1500 (≈ 4.38 µM) | 0.015 (≈ 4.38e-05 µM) | 150 (≈ 0.438 µM) | > 10 | > 100000 | 12000 (≈ 35.1 µM) | 7 (≈ 0.0204 µM) | MIC (Escherichia coli [5]): > 100000 ng/mL
O=C(O)c1cn(C2CC2)c2cc(N3CCNCC3)c(F)cc2c1=O [CIPROFLOXACIN] | 70 (≈ 0.211 µM) | 300 (≈ 0.905 µM) | > 100000 | 30 (≈ 0.0905 µM) | 70 (≈ 0.211 µM) | – | > 100000 | – | 7 (≈ 0.0211 µM) | – | – | 700 (≈ 2.11 µM) | 100000 (≈ 302 µM) | – | 30 (≈ 0.0905 µM) | 150 (≈ 0.453 µM) | – | > 100000 | > 100000 | 300 (≈ 0.905 µM) | IC50 [9]: 4600 ng/mL (≈ 13.9 µM); IC50 [12]: 340 ng/mL (≈ 1.03 µM)
Cc1c2ccncc2c(C)c2c1[nH]c1ccccc12 [ELLIPTECINE] | – | – | – | – | – | – | – | – | – | – | – | – | – | – | – | – | > 10 | – | – | – | –
CO/N=C1\CN(c2nc3c(cc2F)c(=O)c(C(=O)O)cn3C2CC2)CC1CN (configuration not stated) [GEMIFLOXACIN] | 15 (≈ 0.0385 µM) | 15 (≈ 0.0385 µM) | 50000 (≈ 128 µM) | 15 (≈ 0.0385 µM) | 70 (≈ 0.18 µM) | – | > 100000 | 100000 (≈ 257 µM) | 0.3 (≈ 0.00077 µM) | – | 15 (≈ 0.0385 µM) | 300 (≈ 0.77 µM) | 6000 (≈ 15.4 µM) | 50000 (≈ 128 µM) | 7 (≈ 0.018 µM) | 15 (≈ 0.0385 µM) | – | > 100000 | > 100000 | 70 (≈ 0.18 µM) | MIC (Escherichia coli [5]): 50000 ng/mL (≈ 128 µM)
C[C@H]1COc2c(N3CCN(C)CC3)c(F)cc3c(=O)c(C(=O)O)cn1c23.C[C@H]1COc2c(N3CCN(C)CC3)c(F)cc3c(=O)c(C(=O)O)cn1c23.O [LEVOFLOXACIN] | 150 | 70 | 100000 | 70 | 300 | – | > 100000 | > 100000 | 30 | – | – | 150 | 25000 | > 100000 | 30 | 150 | – | > 100000 | > 100000 | 150 | MIC (Escherichia coli [5]): 25000 ng/mL
Clc1ccc(COC(Cn2ccnc2)c2ccc(Cl)cc2Cl)c(Cl)c1 (configuration not stated) [MICONAZOLE] | – | – | – | – | – | – | 6000 (≈ 14.4 µM) | – | – | – | – | – | – | – | – | – | – | 3000 (≈ 7.21 µM) | 12000 (≈ 28.8 µM) | – | –
COc1c(N2C[C@@H]3CCCN[C@@H]3C2)c(F)cc2c(=O)c(C(=O)O)cn(C3CC3)c12 [MOXIFLOXACIN] | 70 (≈ 0.174 µM) | 30 (≈ 0.0747 µM) | 50000 (≈ 125 µM) | 30 (≈ 0.0747 µM) | 700 (≈ 1.74 µM) | – | > 100000 | – | 3 (≈ 0.00747 µM) | – | 30 (≈ 0.0747 µM) | 150 (≈ 0.374 µM) | 12000 (≈ 29.9 µM) | – | 15 (≈ 0.0374 µM) | 30 (≈ 0.0747 µM) | – | > 100000 | > 100000 | 300 (≈ 0.747 µM) | IC50 [9]: 5000 ng/mL (≈ 12.5 µM); IC50 [12]: 850 ng/mL (≈ 2.12 µM)
